Consider 22 compounds from ChEMBL document CHEMBL1137311, “Peptide inhibitors of West Nile NS3 protease: SAR study of tetrapeptide aldehyde inhibitors” (J Med Chem, 2006).

Structures are written as SMILES. Non-standard residues stand in square brackets, D forms with d. Residues, ends and D or L forms follow the SMILES beside them. *: point of attachment. NMeR = CN[C@@H](CCCNC(=N)N)C(=O)O; NMeK = CN[C@@H](CCCCN)C(=O)O; NMeNle = CCCC[C@H](NC)C(=O)O; Phg = N[C@H](C(=O)O)c1ccccc1; dNle = CCCC[C@@H](N)C(=O)O; Nle = CCCC[C@H](N)C(=O)O; Bz = O=C(c1ccccc1)*

This test can be described thus: Inhibition of West Nile virus NS3 protease. In short, it runs like this:
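Enzyme: WNV CF40-gly-NS3pro187 conjugate at 50 nM, preincubated with a range of inhibitor concentrations for 30 min at 37 °C. Buffer: 50 mM Tris pH 8.5 with 1 mM CHAPS. Reaction started with 20 µM Bz-nKRR-AMC. Fluorescence (ex 385/em 465 nm) followed continuously. IC50 from nonlinear fit of initial velocities, each point in duplicate within a single experiment.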
As for `C[C@H](NC(=O)c1ccccc1)C(=O)N[C@@H](CCCCN)C(=O)N[C@@H](CCCNC(=N)N)C(=O)N[C@H](C=O)CCCNC(=N)N` (Bz-AKRR-aldehyde), the IC50 (usually the concentration needed to halve the response being measured) was found to be 0.7 µM.

`NCCCC[C@H](NC(=O)[C@H](Cc1ccccc1)NC(=O)c1ccccc1)C(=O)N[C@@H](CCCN=C(N)N)C(=O)N[C@H](C=O)CCCN=C(N)N` (Bz-FKRR-aldehyde) displayed a half-inhibitory concentration (IC50) of 1.2 µM.

The compound `CCCC[C@@H](C(=O)N[C@@H](CCCCN)C(=O)N[C@@H](CCCN=C(N)N)C(=O)N[C@H](C=O)CCCN=C(N)N)N(C)C(=O)c1ccccc1` (Bz-[NMeNle]KRR-aldehyde) showed an IC50 of 9.3 µM.

`CCCC[C@H](NC(=O)c1ccccc1)C(=O)N[C@@H](C)C(=O)N[C@@H](CCCNC(=N)N)C(=O)N[C@H](C=O)CCCNC(=N)N` (Bz-[Nle]ARR-aldehyde) gave an IC50 of 3.8 µM.

`CCCC[C@H](NC(=O)c1ccccc1)C(=O)N[C@@H](Cc1ccccc1)C(=O)N[C@@H](CCCNC(=N)N)C(=O)N[C@H](C=O)CCCNC(=N)N` (Bz-[Nle]FRR-aldehyde): the IC50 was determined as 4.2 µM.

`CCCC[C@H](NC(=O)c1ccccc1)C(=O)N[C@@H](CCCCN)C(=O)N[C@@H](C)C(=O)N[C@H](C=O)CCCN=C(N)N` (Bz-[Nle]KAR-aldehyde): 262 µM corresponded to half-maximal inhibition (IC50).

Take `CCCC[C@H](NC(=O)c1ccccc1)C(=O)N[C@@H](CCCCN)C(=O)N[C@@H](Cc1ccccc1)C(=O)N[C@H](C=O)CCCNC(=N)N` (Bz-[Nle]KFR-aldehyde): the midpoint of inhibition, the IC50, lay at 108 µM.

Take `CCCC[C@H](NC(=O)c1ccccc1)C(=O)N[C@@H](CCCCN)C(=O)N[C@@H](CCCCN)C(=O)N[C@H](C=O)CCCNC(=N)N` (Bz-[Nle]KKR-aldehyde): inhibition was half-maximal at 1.9 µM (IC50).

`CCCC[C@H](NC(=O)c1ccccc1)C(=O)N[C@@H](CCCCN)C(=O)N[C@@H](CCCN=C(N)N)C(=O)N[C@@H](C)C=O` (Bz-[Nle]KRA-aldehyde) showed an IC50 of 4.6 µM.

`CCCC[C@H](NC(=O)c1ccccc1)C(=O)N[C@@H](CCCCN)C(=O)N[C@@H](CCCNC(=N)N)C(=O)N[C@H](C=O)Cc1ccccc1` (Bz-[Nle]KRF-aldehyde) gave an IC50 of 110 µM.

The compound `CCCC[C@H](NC(=O)c1ccccc1)C(=O)N[C@@H](CCCCN)C(=O)N[C@@H](CCCNC(=N)N)C(=O)N[C@H](C=O)Cc1cnc[nH]1` (Bz-[Nle]KRH-aldehyde) came in with an IC50 of 43.1 µM.

As to `CCCC[C@H](NC(=O)c1ccccc1)C(=O)N[C@@H](CCCCN)C(=O)N[C@@H](CCCNC(=N)N)C(=O)N[C@H](C=O)CCCCN` (Bz-[Nle]KRK-aldehyde), inhibition was half-maximal at 57.7 µM (IC50).

Regarding `CCCC[C@H](NC(=O)c1ccccc1)C(=O)N[C@@H](CCCCN)C(=O)N[C@@H](CCCNC(=N)N)C(=O)N[C@H](C=O)CCCNC(=N)N` (Bz-[Nle]KRR-aldehyde), the IC50 worked out at 4.1 µM.

The compound `CCCC[C@H](NC(=O)c1ccccc1)C(=O)N[C@@H](CCCCN)C(=O)N[C@@H](CCCN=C(N)N)C(=O)N[C@H](C=O)Cc1c[nH]c2ccccc12` (Bz-[Nle]KRW-aldehyde) returned an IC50 of 10 µM.

The compound `CCCC[C@H](NC(=O)c1ccccc1)C(=O)N[C@@H](CCCCN)C(=O)N[C@@H](CCCNC(=N)N)C(=O)N[C@H](C=O)c1ccccc1` (Bz-[Nle]KR[Phg]-aldehyde) gave an IC50 of 90.9 µM.

On to `CCCC[C@H](NC(=O)c1ccccc1)C(=O)N[C@@H](CCCCN)C(=O)N[C@@H](CCCN=C(N)N)C(=O)N[C@@H](C=O)CCCN=C(N)N` (Bz-[Nle]KR[dR]-aldehyde), for which the IC50 was determined as 14 µM.

Compound `CCCC[C@H](NC(=O)c1ccccc1)C(=O)N[C@@H](CCCCN)C(=O)N(C)[C@@H](CCCN=C(N)N)C(=O)N[C@H](C=O)CCCN=C(N)N` (Bz-[Nle]K[NMeR]R-aldehyde) had an IC50 of 57.8 µM.

The compound `CCCC[C@H](NC(=O)c1ccccc1)C(=O)N[C@@H](CCCCN)C(=O)N[C@H](CCCN=C(N)N)C(=O)N[C@H](C=O)CCCN=C(N)N` (Bz-[Nle]K[dR]R-aldehyde) displayed an IC50 of 129 µM.

`CCCC[C@H](NC(=O)c1ccccc1)C(=O)N1CCC[C@H]1C(=O)N[C@@H](CCCN=C(N)N)C(=O)N[C@H](C=O)CCCN=C(N)N` (Bz-[Nle]PRR-aldehyde) yielded an IC50 of 14.3 µM.

In the case of `CCCC[C@H](NC(=O)c1ccccc1)C(=O)N(C)[C@@H](CCCCN)C(=O)N[C@@H](CCCN=C(N)N)C(=O)N[C@H](C=O)CCCN=C(N)N` (Bz-[Nle][NMeK]RR-aldehyde), inhibition was half-maximal at 73.6 µM (IC50).

With `CCCC[C@H](NC(=O)c1ccccc1)C(=O)N[C@H](CCCCN)C(=O)N[C@@H](CCCN=C(N)N)C(=O)N[C@H](C=O)CCCN=C(N)N` (Bz-[Nle][dK]RR-aldehyde), the IC50 turned out to be 23.8 µM.

Regarding `CCCC[C@@H](NC(=O)c1ccccc1)C(=O)N[C@@H](CCCCN)C(=O)N[C@@H](CCCN=C(N)N)C(=O)N[C@H](C=O)CCCN=C(N)N` (Bz-[dNle]KRR-aldehyde), half-maximal inhibition (IC50) was put at 2.6 µM.
